Data as given in ChEMBL document CHEMBL4616646, “Synthesis and Cytotoxicity Studies of Stilbene Long-Chain Fatty Acid Conjugates” (J Nat Prod, 2020).

Assays:
KB 3-1 = experiment: Cytotoxicity against human KB3-1 cells after 68 hrs by MTT assay; assay type: functional, cell-based; details: KB 3-1, 68 h
Summary of the method: (§1)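 Cells grown in DMEM with 10% FBS and 1% P/S at 37 °C under 5% CO₂, trypsinized and seeded at ~5 × 10⁴ cells per well. Test drugs added after attachment at 0.1 to 100 μM. After 68 h, MTT (4 mg/mL) added for 4 h, supernatant discarded, formazan dissolved in DMSO, absorbance read at 570 nm. IC50 taken as concentration giving ~50% survival; mean ± SD of three independent experiments.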

NCI-H460 = experiment: Cytotoxicity against human NCI-H460 cells after 68 hrs by MTT assay; assay type: functional, cell-based; details: NCI-H460, 68 h; summary of the method: as §1
HEK293 = experiment: Cytotoxicity against HEK293 cells after 68 hrs by MTT assay; assay type: cell-based; details: Homo sapiens, HEK293, 68 h; summary of the method: as §1
MCF7 = experiment: Cytotoxicity against human MCF7 cells after 68 hrs by MTT assay; assay type: functional, cell-based; details: MCF7, 68 h; summary of the method: as §1

| Structure (SMILES) | IC50 (KB 3-1) [nM] | IC50 (NCI-H460) [nM] | IC50 (HEK293) [nM] | IC50 (MCF7) [nM] |
| --- | --- | --- | --- | --- |
| CCCCCCCCCCCCCCCCCC(=O)Oc1cc(/C=C/c2cc(OC)c(OC)c(OC)c2)ccc1OC | > 10000 | > 10000 | 2900 | > 10000 |
| CCCCCCCCCCCCCCCCCC(=O)Oc1cc(/C=C\c2cc(OC)c(OC)c(OC)c2)ccc1OC | 30 | 30 | 30 | 240 |
| CC/C=C\C/C=C\C/C=C\CCCCCCCC(=O)Oc1cc(/C=C/c2cc(OC)c(OC)c(OC)c2)ccc1OC | 2400 | > 10000 | 2400 | > 10000 |
| CCCCCCCC/C=C\CCCCCCCC(=O)Oc1ccc(/C=C/c2cc(OC)c(OC)c(OC)c2)cc1OC | > 100000 | > 100000 | > 100000 | > 100000 |
| CCCCCCCCCCCCCCCCCC(=O)Oc1ccc(/C=C\c2cc(OC)c(OC)c(OC)c2)cc1OC | 3100 | > 10000 | 3900 | 7700 |
| COc1cc2c(c(OC)c1OC)-c1ccc(OC)c(=O)cc1[C@@H](NC(C)=O)CC2 [COLCHICINE] | 20 | 60 | 20 | 60 |
| CCCCCCCCCCCCCCCCCC(=O)Oc1ccc(/C=C/c2cc(OC)c(OC)c(OC)c2)cc1OC | > 100000 | > 100000 | > 100000 | > 100000 |
| COc1ccc(/C=C\c2cc(OC)c(OC)c(OC)c2)cc1O [COMBRETASTATIN A4] | 10 | 10 | 10 | 90 |
| CC/C=C\C/C=C\C/C=C\CCCCCCCC(=O)Oc1cc(/C=C\c2cc(OC)c(OC)c(OC)c2)ccc1OC | 30 | 10 | 23 | > 10000 |
| CCCCC/C=C\C/C=C\CCCCCCCC(=O)Oc1cc(/C=C\c2cc(OC)c(OC)c(OC)c2)ccc1OC | 20 | 20 | 20 | > 10000 |
| CC/C=C\C/C=C\C/C=C\CCCCCCCC(=O)Oc1ccc(/C=C/c2cc(OC)c(OC)c(OC)c2)cc1OC | > 100000 | > 100000 | > 100000 | > 100000 |
| COc1ccc(/C=C/c2cc(OC)c(OC)c(OC)c2)cc1O [E-COMBRETASTATIN A-4] | 100 | 250 | 200 | 110 |
| CCCCCCCC/C=C\CCCCCCCC(=O)Oc1cc(/C=C\c2cc(OC)c(OC)c(OC)c2)ccc1OC | 30 | 310 | 30 | > 10000 |
| CCCCC/C=C\C/C=C\CCCCCCCC(=O)Oc1cc(/C=C/c2cc(OC)c(OC)c(OC)c2)ccc1OC | 4900 | 2400 | 2600 | > 10000 |
| CCCCC/C=C\C/C=C\CCCCCCCC(=O)Oc1ccc(/C=C/c2cc(OC)c(OC)c(OC)c2)cc1OC | > 100000 | > 100000 | > 100000 | > 100000 |
